Tests used:
Bos taurus = organism: Bos taurus; assay: Displacement of [3H]flumazenil from GABAA/Benzodiazepine receptor in bovine brain at 10 uM
Summary of the method: (§1)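 Bovine brain membranes; displacement of specific [3H]flumazenil (Ro15-1788) binding. Percent inhibition measured at 10 μM; Ki determined only when inhibition at that concentration exceeded 80%. Ki given as mean ± SEM of five determinations.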

[1] = Displacement of [3H]flumazenil from GABAA/Benzodiazepine receptor in bovine brain; parameters: species or system Bos taurus; summary of the method: as §1

| Compound | Activity (Bos taurus) [%] | Ki [1] [nM] |
| --- | --- | --- |
| [O-][n+]1nc2c(Br)cnn2c2cc(-c3ccccc3)ccc21 | > 80 | 802 |
| [O-][n+]1nc2c(I)cnn2c2cc(-c3ccccc3)ccc21 | > 80 | 966 |
| [O-][n+]1nc2c(I)cnn2c2cc(OC3CCCCC3)ccc21 | > 80 | 188 |
| [O-][n+]1nc2c(Cl)cnn2c2cc(Oc3ccccc3)ccc21 | > 80 | 43 |
| [O-][n+]1nc2ccnn2c2cc(OCc3ccccc3)ccc21 | > 80 | 116 |
| [O-][n+]1nc2c(I)cnn2c2cc(OCCc3ccccc3)ccc21 | > 80 | 43 |
| [O-][n+]1nc2c(-c3ccsc3)cnn2c2cc(Oc3ccccc3)ccc21 | > 80 | 68 |
| O=C(OCc1cccs1)c1cnn2c1n[n+]([O-])c1ccc(C(F)(F)F)cc12 | > 80 | 10 |
| [O-][n+]1nc2c(I)cnn2c2cc(CCc3ccccc3)ccc21 | > 80 | 464 |
| [O-][n+]1nc2c(I)cnn2c2cc(OCc3ccccc3OC(F)(F)F)ccc21 | > 80 | 6.6 |
| COc1ccccc1COC(=O)c1ccc2c(c1)n1ncc(C(F)(F)F)c1n[n+]2[O-] | > 80 | 5.8 |

Compounds with a lower Ki [1], results first:

| Activity (Bos taurus) [%] | Ki [1] [nM] | Compound |
| --- | --- | --- |
| > 80 | 1 | COc1ccccc1COC(=O)c1ccc2c(c1)n1ncc(Cl)c1n[n+]2[O-] |
| > 80 | 2.1 | CCOC(=O)c1cnn2c1n[n+]([O-])c1ccc(OCc3ccccc3)cc12 |
| > 80 | 1.2 | [O-][n+]1nc2c(I)cnn2c2cc(OCc3cccs3)ccc21 |
| > 80 | 0.42 | COc1ccccc1COc1ccc2c(c1)n1ncc(I)c1n[n+]2[O-] |
| > 80 | 0.8 | [O-][n+]1nc2c(I)cnn2c2cc(OCc3ccco3)ccc21 |
| > 80 | 1.41 | Cc1ccc2c(c1)n1ncc(C(=O)OCc3cccs3)c1n[n+]2[O-] |
| – | 3.4 | CC(Oc1ccc2c(c1)n1ncc(I)c1n[n+]2[O-])c1ccccc1 (racemic) |
| > 80 | 0.85 | CCOc1ccc2c(c1)n1ncc(C(=O)OCc3cccs3)c1n[n+]2[O-] |
| > 80 | 2.3 | COc1ccccc1COC(=O)c1ccc2c(c1)n1ncc(C)c1n[n+]2[O-] |
